Experimental data: ChEMBL document CHEMBL3994667, “Small Molecule Lysyl Oxidase-like 2 (LOXL2) Inhibitors: The Identification of an Inhibitor Selective for LOXL2 over LOX” (ACS Med Chem Lett, 2017); call rule not given here

What was measured:
[1] = target: T1, Amine oxidase [flavin-containing] B (Homo sapiens, UniProt P27338); assay: Inhibition of recombinant human MAO-B at 30 uM using benzylamine as substrate preincubated for 2 hrs followed by substrate addition measured every 30 secs for 10 minutes by Amplex red dye based fluorescence assay
T1 sequence (P27338 whole entry): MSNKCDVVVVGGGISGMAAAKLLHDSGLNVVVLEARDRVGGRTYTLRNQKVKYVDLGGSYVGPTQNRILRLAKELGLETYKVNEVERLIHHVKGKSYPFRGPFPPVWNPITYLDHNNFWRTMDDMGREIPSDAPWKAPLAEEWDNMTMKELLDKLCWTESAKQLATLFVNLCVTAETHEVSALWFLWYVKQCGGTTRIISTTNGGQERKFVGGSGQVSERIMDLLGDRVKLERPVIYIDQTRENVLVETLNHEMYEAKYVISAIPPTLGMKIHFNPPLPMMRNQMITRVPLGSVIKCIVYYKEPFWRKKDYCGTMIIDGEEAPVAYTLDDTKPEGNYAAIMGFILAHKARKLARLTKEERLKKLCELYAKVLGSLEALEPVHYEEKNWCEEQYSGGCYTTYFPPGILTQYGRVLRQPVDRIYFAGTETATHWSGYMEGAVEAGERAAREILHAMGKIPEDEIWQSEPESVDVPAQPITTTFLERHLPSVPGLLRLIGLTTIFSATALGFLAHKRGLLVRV

Lysyl oxidase homolog 2 [2] = target: T2, Lysyl oxidase homolog 2 (Homo sapiens, UniProt Q9Y4K0); assay: Inhibition of full length recombinant human LOXL2 expressed in CHO cells spiked into human whole blood assessed as reduction in H2O2 production using DAP as substrate preincubated for 2 followed by substrate addition measured every 90 secs for 45 mins by Amplex red dye based fluorescence assay; assay type: cell-based
T2 sequence (Q9Y4K0 whole entry): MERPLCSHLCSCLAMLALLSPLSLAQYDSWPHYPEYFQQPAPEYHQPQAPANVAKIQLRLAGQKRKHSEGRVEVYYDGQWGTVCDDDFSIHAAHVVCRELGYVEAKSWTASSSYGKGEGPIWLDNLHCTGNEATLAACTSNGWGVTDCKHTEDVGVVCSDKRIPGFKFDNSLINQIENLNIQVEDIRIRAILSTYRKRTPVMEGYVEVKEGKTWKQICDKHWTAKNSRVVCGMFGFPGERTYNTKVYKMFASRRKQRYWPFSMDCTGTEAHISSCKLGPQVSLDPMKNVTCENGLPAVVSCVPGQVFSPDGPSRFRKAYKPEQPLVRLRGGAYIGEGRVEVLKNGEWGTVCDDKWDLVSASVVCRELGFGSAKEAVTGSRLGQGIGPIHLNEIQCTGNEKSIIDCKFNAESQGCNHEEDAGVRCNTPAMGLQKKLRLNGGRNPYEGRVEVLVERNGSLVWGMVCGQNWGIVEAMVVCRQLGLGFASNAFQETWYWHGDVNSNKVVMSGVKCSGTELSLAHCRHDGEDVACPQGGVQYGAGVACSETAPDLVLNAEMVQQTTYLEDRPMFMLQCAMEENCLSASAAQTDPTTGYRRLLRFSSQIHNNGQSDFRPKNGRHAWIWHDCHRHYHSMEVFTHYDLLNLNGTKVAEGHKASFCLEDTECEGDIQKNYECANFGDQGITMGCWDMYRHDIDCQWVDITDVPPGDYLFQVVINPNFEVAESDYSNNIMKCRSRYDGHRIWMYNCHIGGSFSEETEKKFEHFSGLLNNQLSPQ
Method in brief: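 Human recombinant LOXL2 spiked into human whole blood. Oxidative deamination of 1,5-diaminopentane measured as H2O2 with Amplex Red. IC50 expressed as geometric mean x/÷ geometric SD with N.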

Lysyl oxidase homolog 2 [3] = target: T3, Lysyl oxidase homolog 2 (Mus musculus, UniProt P58022); assay: Inhibition of full length recombinant mouse LOXL2 expressed in CHO cells assessed as reduction in H2O2 production using DAP as substrate preincubated for 2 hrs followed by substrate addition measured every 2 minutes for 50 minutes in presence of BSA by Amplex red dye based fluorescence assay; assay type: cell-based
T3 sequence (P58022 whole entry): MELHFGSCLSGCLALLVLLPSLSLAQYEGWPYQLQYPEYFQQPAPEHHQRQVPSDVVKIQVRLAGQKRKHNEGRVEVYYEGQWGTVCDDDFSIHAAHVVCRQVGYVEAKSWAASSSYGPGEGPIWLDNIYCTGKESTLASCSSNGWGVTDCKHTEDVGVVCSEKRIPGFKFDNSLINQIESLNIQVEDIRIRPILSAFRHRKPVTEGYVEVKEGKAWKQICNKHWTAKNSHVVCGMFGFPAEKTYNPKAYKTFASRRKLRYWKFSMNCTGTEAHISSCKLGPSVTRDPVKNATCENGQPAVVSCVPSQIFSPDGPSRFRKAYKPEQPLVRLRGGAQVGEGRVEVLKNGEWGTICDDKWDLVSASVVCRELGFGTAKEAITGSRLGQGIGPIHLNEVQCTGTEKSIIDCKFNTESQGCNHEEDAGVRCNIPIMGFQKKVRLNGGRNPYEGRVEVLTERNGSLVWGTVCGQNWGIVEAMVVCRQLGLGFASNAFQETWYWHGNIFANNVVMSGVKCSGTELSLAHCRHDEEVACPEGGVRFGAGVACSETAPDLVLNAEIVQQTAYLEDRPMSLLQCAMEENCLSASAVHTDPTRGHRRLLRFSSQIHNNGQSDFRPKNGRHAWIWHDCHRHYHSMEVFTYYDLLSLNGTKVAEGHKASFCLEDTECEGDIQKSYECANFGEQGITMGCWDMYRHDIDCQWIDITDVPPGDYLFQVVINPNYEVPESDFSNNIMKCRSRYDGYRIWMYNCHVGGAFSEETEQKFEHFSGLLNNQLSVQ
Method in brief: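 Rodent LOXL2 is tested under the same conditions as the BSA-supplemented assay: conditioned media plus BSA, with DAP as substrate and Amplex Red detection of H2O2. Species are mouse and rat. IC50 is the geometric mean x/÷ geometric standard deviation from 3 determinations.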

NCc1ccnc(Cl)c1
inhibition (INH) [1]: Not Active
IC50 (Lysyl oxidase homolog 2 [2]): 1450 nM
IC50 (Lysyl oxidase homolog 2 [3]): 227 nM
